Legend:
[1] = molecular target: T1, Retinoblastoma-associated protein (Homo sapiens, UniProt P06400); test: ChEBML_1684306
T1 sequence (P06400 whole entry): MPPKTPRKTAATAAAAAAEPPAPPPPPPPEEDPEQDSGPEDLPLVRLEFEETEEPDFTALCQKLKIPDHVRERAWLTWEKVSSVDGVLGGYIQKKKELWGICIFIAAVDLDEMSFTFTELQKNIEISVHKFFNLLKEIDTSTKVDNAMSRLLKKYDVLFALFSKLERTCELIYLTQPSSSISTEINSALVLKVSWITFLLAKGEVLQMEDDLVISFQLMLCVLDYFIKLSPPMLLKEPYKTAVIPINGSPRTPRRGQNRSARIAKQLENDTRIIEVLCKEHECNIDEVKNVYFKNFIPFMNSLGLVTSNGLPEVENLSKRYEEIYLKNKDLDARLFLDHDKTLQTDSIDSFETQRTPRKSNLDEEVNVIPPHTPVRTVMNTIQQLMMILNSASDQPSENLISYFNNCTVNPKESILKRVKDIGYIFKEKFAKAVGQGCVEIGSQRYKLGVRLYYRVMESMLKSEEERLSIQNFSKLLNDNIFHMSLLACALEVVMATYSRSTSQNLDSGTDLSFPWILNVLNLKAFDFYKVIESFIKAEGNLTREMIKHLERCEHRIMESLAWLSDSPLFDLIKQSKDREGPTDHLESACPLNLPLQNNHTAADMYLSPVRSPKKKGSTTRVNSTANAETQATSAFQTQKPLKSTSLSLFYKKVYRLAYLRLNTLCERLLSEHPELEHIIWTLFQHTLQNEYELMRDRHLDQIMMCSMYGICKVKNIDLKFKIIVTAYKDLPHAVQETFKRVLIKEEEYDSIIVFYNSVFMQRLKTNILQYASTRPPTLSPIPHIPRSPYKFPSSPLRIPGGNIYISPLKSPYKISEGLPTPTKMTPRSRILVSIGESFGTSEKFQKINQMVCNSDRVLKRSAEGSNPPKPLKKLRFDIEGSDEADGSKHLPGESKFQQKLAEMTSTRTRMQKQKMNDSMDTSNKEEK

[2] = molecular target: T1, Retinoblastoma-associated protein; test: Inhibition of retinoblastoma protein phosphorylation in human MDA-MB-231 cells after 16 hrs by Hoechst 33342 staining based fluorescence assay
Procedure, shortened: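 Fixation in 3.7% formaldehyde, 0.1% Triton X permeabilization, anti-pRb primary with Dylight 549 secondary; nuclei counterstained with Hoechst 33342; high-content imaging on ArrayScan reader.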

| IC50 [1] | IC50 [2] | Compound |
| --- | --- | --- |
| 15 µM |  | c1ccc2c3c([nH]c2c1)C(NC1CCCCC1)CCC3 (stereo not drawn) |
| 10 µM |  | c1ccc2c3c([nH]c2c1)C(NC1CCCC1)CCC3 (stereo not drawn) |
|  | 15 µM | CC1CCC(NC2CCCc3c2[nH]c2ccccc32)C1 (stereo not drawn) |
| 9.2 µM |  | O=S(=O)(NC1CCCc2c1[nH]c1ccccc21)c1ccc(F)cc1 (stereo not drawn) |
| 10 µM |  | c1ccc2c3c([nH]c2c1)CC(NC1CCCC1)CC3 (stereo not drawn) |
| 17.3 µM |  | CC1CCC(NC2CCc3c([nH]c4ccccc34)C2)C1 (stereo not drawn) |
| > 100 µM |  | c1ccc2c3c([nH]c2c1)CC(NC1CCOCC1)CC3 (stereo not drawn) |
| 2 µM |  | Cc1ccc2[nH]c3c(c2c1)CCC(NC1CCC(C)C1)C3 (stereo not drawn) |
| 4.81 µM |  | CC1CCC(NC2CCCc3c2[nH]c2ccc([N+](=O)[O-])cc32)C1 (stereo not drawn) |
| > 100 µM |  | O=S(=O)(NC1CCCc2c1[nH]c1ccccc21)c1cccnc1 (stereo not drawn) |
| 11 µM |  | c1ccc2c3c([nH]c2c1)CC(NC1CCCCC1)CC3 (stereo not drawn) |

More lines, now with the values behind:

| Compound | IC50 [1] | IC50 [2] |
| --- | --- | --- |
| N#Cc1ccc(S(=O)(=O)NC2CCCc3c2[nH]c2ccccc32)cc1 (stereo not drawn) | > 100 µM |  |
| O=S(=O)(NC1CCc2c([nH]c3ccccc23)C1)c1ccc(F)cc1 (stereo not drawn) | 9.5 µM |  |
| N#Cc1ccc(S(=O)(=O)NC2CCc3c([nH]c4ccccc34)C2)cc1 (stereo not drawn) | > 100 µM |  |
| COc1cccc(C(=O)NC2CCc3c([nH]c4ccccc34)C2)c1 (stereo not drawn) | > 100 µM |  |
| O=C(NC1CCc2c([nH]c3ccccc23)C1)c1ccccc1F (stereo not drawn) | > 100 µM |  |
| c1ccc(CNC2CCc3c([nH]c4ccccc34)C2)cc1 (stereo not drawn) | 6.92 µM |  |
| Cc1ccc2[nH]c3c(c2c1)CCC(NCc1ccccc1)C3 (stereo not drawn) | 2.2 µM |  |
| Cc1ccc(CNC2CCc3c(n(C)c4ccccc34)C2)cc1 (stereo not drawn) | 3.5 µM |  |
| O=S(=O)(NC1CCc2c([nH]c3ccccc23)C1)c1cccnc1 (stereo not drawn) | > 100 µM |  |
| O=C(NC1CCc2c([nH]c3ccccc23)C1)c1cccc(F)c1 (stereo not drawn) | 100 µM |  |
| Cc1ccc(CNC2CCc3c([nH]c4ccccc34)C2)cc1 (stereo not drawn) | 4.1 µM |  |
| Cc1ccc(CNC2CCc3c([nH]c4ccc(C)cc34)C2)cc1 (stereo not drawn) | 2.9 µM |  |

Source: BindingDB's records for doi:10.1016/j.ejmech.2017.02.062 (Padmashri Vikhe Patil College of Arts, 2017)
